Laboratory results: ChEMBL document CHEMBL1157664, “Aminopyridinecarboxamide-based inhibitors: Structure-activity relationship” (Bioorg Med Chem, 2010)
Activity calls are given as the source filed them. No cut-off for these calls is given here.

What was measured:
[1] = molecular target: T1, Inhibitor of nuclear factor kappa-B kinase subunit alpha (Homo sapiens, UniProt O15111); assay: Inhibition of IKK1
T1 sequence (O15111 whole entry): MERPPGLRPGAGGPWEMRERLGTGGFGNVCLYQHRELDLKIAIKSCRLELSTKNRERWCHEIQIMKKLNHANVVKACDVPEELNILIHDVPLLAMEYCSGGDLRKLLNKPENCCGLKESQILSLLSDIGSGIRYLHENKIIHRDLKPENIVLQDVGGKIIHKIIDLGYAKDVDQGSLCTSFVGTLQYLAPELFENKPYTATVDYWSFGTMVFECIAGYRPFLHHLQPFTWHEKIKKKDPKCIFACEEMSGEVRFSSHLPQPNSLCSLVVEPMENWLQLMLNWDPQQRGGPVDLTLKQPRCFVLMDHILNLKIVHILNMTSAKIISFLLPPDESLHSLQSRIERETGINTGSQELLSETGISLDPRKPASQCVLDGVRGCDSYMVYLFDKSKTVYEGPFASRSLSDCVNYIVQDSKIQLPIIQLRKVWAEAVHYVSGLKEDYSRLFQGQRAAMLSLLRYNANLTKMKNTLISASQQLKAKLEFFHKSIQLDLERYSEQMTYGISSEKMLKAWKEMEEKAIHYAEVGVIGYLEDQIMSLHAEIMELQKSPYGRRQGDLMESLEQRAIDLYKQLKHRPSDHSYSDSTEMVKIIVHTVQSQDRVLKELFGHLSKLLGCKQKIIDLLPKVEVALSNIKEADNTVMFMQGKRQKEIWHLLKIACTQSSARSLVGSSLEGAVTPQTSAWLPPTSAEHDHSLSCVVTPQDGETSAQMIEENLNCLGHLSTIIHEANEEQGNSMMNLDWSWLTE

[2] = molecular target: T2, Inhibitor of nuclear factor kappa-B kinase subunit epsilon (Homo sapiens) (UniProt Q14164); assay: Inhibition of IKKI
T2 sequence (whole entry): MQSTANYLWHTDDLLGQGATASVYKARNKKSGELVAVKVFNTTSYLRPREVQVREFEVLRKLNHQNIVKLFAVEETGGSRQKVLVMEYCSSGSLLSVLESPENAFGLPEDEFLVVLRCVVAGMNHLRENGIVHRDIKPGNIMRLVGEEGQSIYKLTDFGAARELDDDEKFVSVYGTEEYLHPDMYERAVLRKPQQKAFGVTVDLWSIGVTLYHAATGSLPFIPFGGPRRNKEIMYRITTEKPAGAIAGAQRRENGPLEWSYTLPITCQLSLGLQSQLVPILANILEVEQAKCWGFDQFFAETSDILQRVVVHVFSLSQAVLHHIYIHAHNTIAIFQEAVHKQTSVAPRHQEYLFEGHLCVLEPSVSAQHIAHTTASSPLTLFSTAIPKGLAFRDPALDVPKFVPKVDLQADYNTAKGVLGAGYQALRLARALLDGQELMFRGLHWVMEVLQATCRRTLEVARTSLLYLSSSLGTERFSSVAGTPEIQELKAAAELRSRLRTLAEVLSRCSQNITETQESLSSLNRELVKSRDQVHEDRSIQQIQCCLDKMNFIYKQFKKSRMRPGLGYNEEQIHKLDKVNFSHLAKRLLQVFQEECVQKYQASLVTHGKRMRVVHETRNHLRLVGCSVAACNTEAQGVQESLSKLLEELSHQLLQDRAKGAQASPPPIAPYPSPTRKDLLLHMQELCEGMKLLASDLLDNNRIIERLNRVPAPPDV

[3] = molecular target: T3, Inhibitor of nuclear factor kappa-B kinase subunit beta (Homo sapiens, UniProt O14920); assay: Inhibition of human recombinant IKK2-mediated transfer of [gamma33P]ATP to biotinylated IkappaBalpha after 30 mins by scintillation counting
T3 sequence (O14920 whole entry): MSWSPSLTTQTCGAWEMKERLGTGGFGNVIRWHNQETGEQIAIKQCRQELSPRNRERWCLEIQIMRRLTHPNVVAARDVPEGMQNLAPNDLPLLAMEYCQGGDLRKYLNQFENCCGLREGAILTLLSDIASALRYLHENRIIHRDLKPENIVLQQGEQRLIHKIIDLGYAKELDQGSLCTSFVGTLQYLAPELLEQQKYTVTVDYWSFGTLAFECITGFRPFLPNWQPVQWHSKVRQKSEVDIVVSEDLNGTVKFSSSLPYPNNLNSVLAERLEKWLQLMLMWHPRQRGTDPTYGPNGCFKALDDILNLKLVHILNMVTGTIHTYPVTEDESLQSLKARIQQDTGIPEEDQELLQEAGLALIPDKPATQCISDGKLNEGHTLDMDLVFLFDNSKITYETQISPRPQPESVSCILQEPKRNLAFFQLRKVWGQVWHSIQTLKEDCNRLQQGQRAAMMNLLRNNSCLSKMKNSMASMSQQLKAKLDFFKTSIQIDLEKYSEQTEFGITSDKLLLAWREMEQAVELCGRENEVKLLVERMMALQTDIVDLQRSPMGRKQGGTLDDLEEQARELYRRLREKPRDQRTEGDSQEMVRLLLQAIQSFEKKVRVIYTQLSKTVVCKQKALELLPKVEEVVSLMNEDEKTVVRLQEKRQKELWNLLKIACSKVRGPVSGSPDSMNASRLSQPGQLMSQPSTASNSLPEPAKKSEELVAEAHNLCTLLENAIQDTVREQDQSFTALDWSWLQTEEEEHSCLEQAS
Summary of the method: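 Recombinant human IKK-2 enzyme (46 nM/rxn, 200 ng/rxn). Substrate 5 µM biotinylated IκBα peptide (residues spanning Ser32/Ser36) with 1 µM ATP plus 0.1 µCi [γ-33P]ATP. Buffer 25 mM Hepes pH 7.6 with 1 mM DTT, 2 mM MgCl2, 2 mM MnCl2, 10 mM NaF. Incubated 30 min at 25 °C, stopped with AG1X8 resin in formate buffer pH 3. Supernatant ³³P read by scintillation counting.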

[4] = molecular target: T4, Serine/threonine-protein kinase TBK1 (Homo sapiens) (UniProt Q9UHD2); assay: Inhibition of TBK1
T4 sequence (whole entry): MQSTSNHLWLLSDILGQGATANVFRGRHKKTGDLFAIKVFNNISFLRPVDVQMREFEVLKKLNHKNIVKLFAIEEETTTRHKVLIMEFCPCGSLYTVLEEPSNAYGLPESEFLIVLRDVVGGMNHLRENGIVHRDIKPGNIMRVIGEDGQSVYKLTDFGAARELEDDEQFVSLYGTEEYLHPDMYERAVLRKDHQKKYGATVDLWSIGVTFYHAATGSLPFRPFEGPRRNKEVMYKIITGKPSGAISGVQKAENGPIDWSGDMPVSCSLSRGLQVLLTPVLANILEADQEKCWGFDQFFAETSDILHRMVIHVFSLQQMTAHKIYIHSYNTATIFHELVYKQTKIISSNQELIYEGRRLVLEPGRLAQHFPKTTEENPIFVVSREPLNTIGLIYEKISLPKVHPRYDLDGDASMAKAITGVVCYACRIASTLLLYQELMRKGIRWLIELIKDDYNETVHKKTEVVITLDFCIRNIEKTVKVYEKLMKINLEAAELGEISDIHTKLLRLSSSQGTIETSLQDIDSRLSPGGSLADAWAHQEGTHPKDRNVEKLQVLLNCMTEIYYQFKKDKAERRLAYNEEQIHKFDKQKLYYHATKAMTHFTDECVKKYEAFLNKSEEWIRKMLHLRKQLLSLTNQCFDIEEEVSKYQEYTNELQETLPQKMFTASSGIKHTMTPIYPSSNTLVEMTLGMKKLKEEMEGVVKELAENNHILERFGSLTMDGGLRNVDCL

[5] = Antiinflammatory activity in human synovial fibroblasts assessed as inhibition of IL-1-beta-stimulated IL8 production treated 1 hr before IL1-beta challenge measured after 18 hrs by ELISA; type: functional
Summary of the method: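 Rheumatoid arthritis patient synovial fibroblasts seeded at 1.5 × 10^4 cells/well in DMEM + 15% FBS and left to attach overnight. Medium then changed to DMEM + 1% FBS. Cells pretreated 1 h with increasing compound concentrations (0.2% Me2SO final), then stimulated 18 h with 1 ng/mL IL-1β. Secreted IL-8 measured by ELISA against standard curves (4-parameter logistic). Cytotoxicity checked by Alamar Blue.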

Question: What does the source list for `CN1CCN(c2cc(C(=O)Nc3ccc4c(c3)-c3c(c(C(N)=O)nn3-c3ccc(F)cc3)CC4)c(Cl)cn2)CC1`?
Answer: IC50 [1]: 14000 nM; inhibition [2]: inactive; IC50 [3]: 25 nM; inhibition [4]: inactive; IC50 [5]: 940 nM
